PTEN del growth = suppresses growth of cells with PTEN deletion | viability, % at 10 µM | HCT116 PTEN-null viability, CellTiter-Glo, 60 h; stronger effect = lower value | 1.2% of 140,000 active;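 active = viability at or below a set limit, 4 SD under the median of all tested compounds, cut at about 3.7% in these data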;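 note: PTEN knockout HCT116 line with beta catenin targeted HCT116 as companion control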
Dynein transport = dynein cargo transport inhibition | z-score, hits read low | 3617.4 mouse cells, GR-EGFP nuclear translocation imaging; test concentration mostly 20 µM; stimulated with dexamethasone, 1 µM; stronger effect = lower value | 0.47% of 220,000 active;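 active = plate z-score of nuclear minus cytoplasmic receptor signal below a set negative limit, without overly bright fluorescence or cell loss, cut at about -3.5 in these data, passing the limit was not always enough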;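 note: z-score of nuclear minus cytoplasmic ring GR-EGFP intensity difference per well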
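Buffer or medium: tet-free medium with charcoal-stripped serum / Also added: dexamethasone agonist, 1.0 µM final, for 30 min / Timing: induction 48 h, compound 1 h, agonist 30 min / Measured by: high-content fluorescence imaging after fixation / Read-out: nuclear-to-cytoplasmic GR-EGFP distribution per well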
HCT116 bCat-KO = beta-catenin-lacking colon tumor cell growth suppression | viability, % at 10 µM | HCT116 beta-catenin knockout viability, CellTiter-Glo, 60 h; stronger effect = lower value | 1.5% of 140,000 active;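 active = viability at or under a set limit, the compound median less 4 SD, cut at about 6% in these data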;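 note: 0% = Hyamine 1622 control at 20 µM and 100% = untreated cell control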
L major viab = Leishmania major promastigote growth inhibition | inhibition, % at 10 µM | 9% of 200,000 active | AID 1063 | Leishmania major promastigotes, resazurin fluorescence viability; in the data active = inhibition above about 50%;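 note: promastigotes grown with compound for 44 hours at 28 °C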
Autophagy mod = alters autophagy in cells; MEF GFP-LC3 puncta imaging; test concentration mostly 10 µM; calls only at 10 µM (by protocol); 0.98% of 190,000 active;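 active = percentage of spot-positive cells more than 3 SD above its plate mean, without a fluorescence outlier flag or 80% toxicity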;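 note: spot-positive cell cutoff set from DMSO-treated cells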
An asterisk follows results filed as active. The list is not random: actives were taken first. Their share in the collection is about 9.2%.

Brc1ccc(-c2nnc3sc(CNC4CCCC4)cn23)cc1 was read as PTEN del growth 102, Dynein transport -0.83, HCT116 bCat-KO 91, L major viab 91* and Autophagy mod inactive.
Screening CCOC(=O)C1(CCc2ccccc2)CCN(Cc2ccccn2)CC1 returned Dynein transport -0.98, L major viab 4 and Autophagy mod inactive.
`CCOC(=O)Cn1c2ccc(OC)cc2c2nc3ccccc3nc21` gave PTEN del growth 60, Dynein transport 0.72, HCT116 bCat-KO 47, L major viab 1 and Autophagy mod active.
CC(=O)Nc1ccc(S(=O)(=O)N2CCN(CCCOc3ccccc3Cl)CC2)cc1 was read as PTEN del growth 66, Dynein transport -0.51, HCT116 bCat-KO 75, L major viab 12 and Autophagy mod inactive.
Screening Cc1ccc(NS(=O)(=O)c2cccc(C(=O)O)c2)cc1S(=O)(=O)N1CCOCC1 returned PTEN del growth 96, Dynein transport -0.075, HCT116 bCat-KO 89, L major viab 57* and Autophagy mod inactive.
CCCCn1c(NC(=O)C2CCCCC2)nc2ccccc21 was read as PTEN del growth 9, Dynein transport -0.32, HCT116 bCat-KO 5.2*, L major viab 71* and Autophagy mod inactive.
For COc1cc(C(=O)Nc2ccccc2C2COC(=O)C2=N)cc(OC)c1OC (stereo not drawn) the results were PTEN del growth 92, Dynein transport 0.6, HCT116 bCat-KO 91, L major viab 1 and Autophagy mod active.
For COCCNC(=S)N1CCN(S(C)(=O)=O)CC1 the results were Dynein transport 1.5, L major viab -5 and Autophagy mod inactive.
Screening O=C(CCNc1ccc(Cc2ccncc2)cc1)c1ccc([N+](=O)[O-])cc1 returned Dynein transport 0.085, L major viab 101* and Autophagy mod inactive.
CN1CCN(C(c2ccccn2)c2cc(Cl)c3cccnc3c2O)CC1 (stereo not drawn) was read as Dynein transport 0.01, L major viab -1 and Autophagy mod inactive.
Screening CCCN(CCC)c1nc(C#N)nc(N(CCC)CCC)n1 returned Dynein transport 0.78, L major viab 7 and Autophagy mod inactive.
Cc1ccc(CS(=O)(=O)c2ncn[nH]2)cc1 was read as Dynein transport -0.83, L major viab -5 and Autophagy mod inactive.
`O=C(/C=C/c1ccccc1)Nc1nnc(-c2ccco2)o1` gave Dynein transport 0.24, L major viab 65* and Autophagy mod inactive.
Screening N#CCC(=N)N1CCN(c2ccccc2Cl)CC1 returned PTEN del growth 107, Dynein transport -0.29, HCT116 bCat-KO 106, L major viab -9 and Autophagy mod inactive.
For O=C(Cc1n[nH]c(=O)c2ccccc12)NC(c1ccccc1)c1ccccc1 the results were Dynein transport 2.1.
For CCOC(=O)C1(CCCc2ccccc2)CCN(Cc2cnn(C)c2)CC1 the results were Dynein transport 0.078, L major viab 77* and Autophagy mod inactive.
Cc1ccc(C2(CCNCc3ccc(N(C)C)cc3)CCOC(C(C)C)C2)cc1 (stereo not drawn) was read as Dynein transport -0.66, L major viab 100* and Autophagy mod inactive.
For C=CCNc1nc2c(c(=O)n(C)c(=O)n2C)n1CC(=C)C the results were Dynein transport 0.069.
Screening c1cncc(-c2nc(NCC3COc4ccccc4O3)c3ccccc3n2)c1 (stereo not drawn) returned PTEN del growth 26, Dynein transport -0.29, HCT116 bCat-KO 39, L major viab 77* and Autophagy mod inactive.
Cc1ccc(NC(=O)c2cc(-c3ccc(C)o3)nc3ccccc23)cc1 was read as PTEN del growth 46, Dynein transport -0.87, HCT116 bCat-KO 57, L major viab 6 and Autophagy mod inactive.
For COc1ccc(-c2nc(C(F)(F)F)c(OC)o2)cc1OC the results were PTEN del growth 88, Dynein transport 0.39, HCT116 bCat-KO 95, L major viab -2 and Autophagy mod inactive.

Assay outcomes: PubChem BioAssay, several laboratories
